Measurements published in ChEMBL document CHEMBL1138547, “Synthesis, biological evaluation and 2D-QSAR analysis of benzoxazoles as antimicrobial agents” (2009).
Values after ≈ are worked out from the molar mass of the structure shown.

How the values were obtained:
Type in all cases: functional
Klebsiella pneumoniae [1] = assay: Antimicrobial activity against Klebsiella pneumoniae RSHM 574 after 24 hrs; conditions: RSHM 574, 24 h
Method in brief: (§1)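 MIC by twofold serial dilution in Mueller-Hinton broth (MHB); MHB also used to dilute the bacterial suspension. Wells held 10^3 cfu/ml bacteria after inoculation. Controls: 80% DMSO, 20% EtOH, methanol, DMSO, PBS, organism alone and medium alone. Triplicate in each run. MIC taken as the lowest concentration completely inhibiting macroscopic growth.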

Bacillus subtilis [2] = assay: Antimicrobial activity against ceftriazone-resistant Bacillus subtilis after 24 hrs
Method in brief: (§2)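 Twofold serial broth dilution in Mueller-Hinton broth. MHB was used both to dilute the bacterial suspension and for the twofold compound dilutions, giving 10^3 cfu/ml bacteria per well after inoculation. Solvent, medium and organism-only wells served as controls. Each organism was run in triplicate.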

Staphylococcus aureus [3] = assay: Antimicrobial activity against Staphylococcus aureus ATCC 25923 after 24 hrs; conditions: ATCC 25923, 24 h; method in brief: as §2
Candida albicans [4] = assay: Antimicrobial activity against Candida albicans ATCC 10231 after 24 to 48 hrs
Method in brief: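 Twofold serial dilution following CLSI M27-A. Yeast suspension made at 10^4 cfu/ml by diluting a fresh culture at McFarland 0.5 (10^6 cfu/ml). Inoculated into the diluted compound, incubated at 35 °C in a humid chamber, read after 48 h. Triplicate in each run. MIC is the lowest concentration completely inhibiting macroscopic growth.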

Bacillus subtilis [5] = assay: Antimicrobial activity against Bacillus subtilis ATCC 6633 after 24 hrs; conditions: for MIC: Bacillus subtilis, ATCC 6633, 24 h; method in brief: as §1
Candida albicans [6] = assay: Antimicrobial activity against multidrug-resistant Candida albicans isolates after 24 to 48 hrs
Method in brief: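 Yeast broth microdilution following CLSI M27-A, with Sabouraud dextrose medium noted for antifungal assays. Fresh cultures at McFarland 0.5 (10^6 cfu/ml) were diluted to 10^4 cfu/ml and inoculated into twofold compound dilutions. Trays were incubated at 35 °C in a humid chamber and read at 48 h, in triplicate. MIC was the lowest concentration giving complete macroscopic growth inhibition.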

Staphylococcus aureus [7] = assay: Antimicrobial activity against multidrug-resistant Staphylococcus aureus after 24 hrs; method in brief: as §2
Escherichia coli [8] = assay: Antimicrobial activity against multidrug-resistant Escherichia coli after 24 hrs; method in brief: as §2
Escherichia coli [9] = assay: Antimicrobial activity against Escherichia coli ATCC 25922 after 24 hrs; conditions: ATCC 25922, 24 h; method in brief: as §1
Pseudomonas aeruginosa = assay: Antimicrobial activity against Pseudomonas aeruginosa ATCC […] after 24 hrs; method in brief: as §1
Klebsiella pneumoniae [10] = assay: Antimicrobial activity against multidrug-resistant Klebsiella pneumoniae after 24 hrs; method in brief: as §2

| SMILES | MIC (Klebsiella pneumoniae [1]) [µg/mL] | MIC (Bacillus subtilis [2]) [µg/mL] | MIC (Staphylococcus aureus [3]) [µg/mL] | MIC (Candida albicans [4]) [µg/mL] | log(1/C) (Bacillus subtilis [5]) | MIC (Bacillus subtilis [5]) [µg/mL] | MIC (Candida albicans [6]) [µg/mL] | MIC (Staphylococcus aureus [7]) [µg/mL] | MIC (Escherichia coli [8]) [µg/mL] | MIC (Escherichia coli [9]) [µg/mL] | MIC (Pseudomonas aeruginosa) [µg/mL] | MIC (Klebsiella pneumoniae [10]) [µg/mL] |
| --- | --- | --- | --- | --- | --- | --- | --- | --- | --- | --- | --- | --- |
| CC(C)(C)c1ccc(-c2nc3ccc(N)cc3o2)cc1 | 50 (≈ 188 µM) | 25 (≈ 93.9 µM) | 100 (≈ 375 µM) | 50 (≈ 188 µM) | 4.027 | 25 (≈ 93.9 µM) | 50 (≈ 188 µM) | 100 (≈ 375 µM) | 100 (≈ 375 µM) | 50 (≈ 188 µM) | 25 (≈ 93.9 µM) | 100 (≈ 375 µM) |
| Cc1ccc2oc(-c3ccccc3[N+](=O)[O-])nc2c1 | – | – | – | – | 4.007 | 25 (≈ 98.3 µM) | – | – | – | – | – | – |
| CCc1ccc(-c2nc3ccc([N+](=O)[O-])cc3o2)cc1 | 50 (≈ 186 µM) | 25 (≈ 93.2 µM) | 100 (≈ 373 µM) | 50 (≈ 186 µM) | 3.73 | 50 (≈ 186 µM) | 100 (≈ 373 µM) | 100 (≈ 373 µM) | 100 (≈ 373 µM) | 50 (≈ 186 µM) | 50 (≈ 186 µM) | 100 (≈ 373 µM) |
| Cc1ccc(-c2nc3cc(C)ccc3o2)c(C)c1 | – | – | – | – | 3.977 | – | – | – | – | – | – | – |
| Cc1ccc2nc(-c3ccc(Br)cc3)oc2c1 | – | – | – | – | 4.363 | 12.5 (≈ 43.4 µM) | – | – | – | – | – | – |
| Nc1ccc2nc(Cc3ccc(Cl)cc3)oc2c1 | 50 (≈ 193 µM) | 25 (≈ 96.6 µM) | 100 (≈ 387 µM) | 50 (≈ 193 µM) | 4.32 | 12.5 (≈ 48.3 µM) | 50 (≈ 193 µM) | 100 (≈ 387 µM) | 100 (≈ 387 µM) | 50 (≈ 193 µM) | 25 (≈ 96.6 µM) | 100 (≈ 387 µM) |
| Cc1ccc2oc(-c3ccc(Br)cc3)nc2c1 | – | – | – | – | 4.363 | 12.5 (≈ 43.4 µM) | – | – | – | – | – | – |
| Nc1ccc2oc(Cc3ccc(F)cc3)nc2c1 | 50 (≈ 206 µM) | 50 (≈ 206 µM) | 200 (≈ 826 µM) | 100 (≈ 413 µM) | 3.685 | 50 (≈ 206 µM) | 50 (≈ 206 µM) | 100 (≈ 413 µM) | 25 (≈ 103 µM) | 50 (≈ 206 µM) | 50 (≈ 206 µM) | 100 (≈ 413 µM) |
| Cc1ccc2oc(-c3ccc(Cl)cc3Cl)nc2c1 | – | – | – | – | 4.046 | 25 (≈ 89.9 µM) | – | – | – | – | – | – |
| CC1COc2c(N3CCN(C)CC3)c(F)cc3c(=O)c(C(=O)O)cn1c23 (stereo not given) [OFLOXACIN] | 0.25 (≈ 0.692 µM) | 32 (≈ 88.6 µM) | 0.25 (≈ 0.692 µM) | – | – | 0.125 (≈ 0.346 µM) | – | 2 (≈ 5.53 µM) | 32 (≈ 88.6 µM) | 0.125 (≈ 0.346 µM) | 8 (≈ 22.1 µM) | 64 (≈ 177 µM) |
| Cc1ccc2oc(-c3ccccc3F)nc2c1 | – | – | – | – | 3.959 | 25 (≈ 110 µM) | – | – | – | – | – | – |
| COc1ccccc1-c1nc2ccc(C)cc2o1 | – | – | – | – | 3.981 | 25 (≈ 104 µM) | – | – | – | – | – | – |
| Cc1ccc2oc(-c3ccccc3)nc2c1 | – | – | – | – | 4.224 | 12.5 (≈ 59.7 µM) | – | – | – | – | – | – |
| C[C@@H]1[C@H](O)[C@@H](C)/C=C/C=C/C=C/C=C/C=C/C=C/C=C/[C@H](O[C@@H]2O[C@H](C)[C@@H](O)[C@H](N)[C@@H]2O)C[C@@H]2O[C@](O)(C[C@@H](O)C[C@@H](O)[C@H](O)CC[C@@H](O)C[C@@H](O)CC(=O)O[C@H]1C)C[C@H](O)[C@H]2C(=O)O [AMPHOTERICIN B] | – | – | – | 1 (≈ 1.08 µM) | – | – | 1 (≈ 1.08 µM) | – | – | – | – | – |
| COc1ccccc1-c1nc2cc(C)ccc2o1 | – | – | – | – | 3.981 | 25 (≈ 104 µM) | – | – | – | – | – | – |
| Cc1ccc2oc(-c3ccc([N+](=O)[O-])cc3)nc2c1 | – | – | – | – | 4.609 | 6.25 (≈ 24.6 µM) | – | – | – | – | – | – |
| Cc1ccc2oc(-c3ccc(Cl)cc3)nc2c1 | – | – | – | – | 4.29 | 12.5 (≈ 51.3 µM) | – | – | – | – | – | – |
| Cc1ccc2nc(-c3ccccc3Cl)oc2c1 | – | – | – | – | 3.989 | – | – | – | – | – | – | – |
| Cc1ccc2oc(-c3ccccc3Cl)nc2c1 | – | – | – | – | 3.989 | 25 (≈ 103 µM) | – | – | – | – | – | – |
| Cc1ccc2nc(-c3ccc(Cl)cc3Cl)oc2c1 | – | – | – | – | 4.046 | 25 (≈ 89.9 µM) | – | – | – | – | – | – |
